Measurements reported in paper PMC9810488 (Translational and Clinical Pharmacology, 2022).
Read-outs that look alike come from different tables or passages of the source.

Experiments:
[1] = type: in vivo, human; settings: sitagliptin 100 mg single oral dose, plasma
Summary of the method: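 Healthy Korean adults (≥19 years, BMI 18.0–30.0 kg/m2) took a single 100 mg oral tablet with 150 mL water in randomized periods, washout ≥7 days. Heparinized blood was drawn predose and 15 min–48 h postdose, centrifuged 3,000 rpm, 10 min, 4°C, and plasma stored at −70°C. Assay was LC-MS/MS, positive-ion ESI. Noncompartmental: Cmax observed, AUCinf by linear-up log-down trapezoidal rule. ABCB1 genotyped by TaqMan allelic discrimination.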

[2] = cited from earlier work
[3] = cited from earlier work; remark: listed apart in the source

## N[C@@H](CC(=O)N1CCn2c(nnc2C(F)(F)F)C1)Cc1cc(F)c(F)cc1F [Sitagliptin]
[1]; ABCB1 C1236T CC+CT (n=72)
  Sitagliptin AUCinf: 3,504.78 ± 655.77 ng*h/mL
[1]; ABCB1 C1236T CT+TT (n=81)
  Sitagliptin Cmax: 456.01 ± 123.74 ng/mL
[1]; ABCB1 C3435T CC (n=49)
  Sitagliptin AUCinf: 3,530.20 ± 669.78 ng*h/mL
[1]; ABCB1 C3435T CC+CT (n=91)
  Sitagliptin AUCinf: 3,484.02 ± 630.25 ng*h/mL
[1]; ABCB1 C3435T CT (n=42)
  Sitagliptin Cmax: 454.26 ± 136.79 ng/mL
[1]; ABCB1 C3435T CT+TT (n=51)
  Sitagliptin Cmax: 457.53 ± 130.73 ng/mL
[1]; ABCB1 C3435T TT (n=9)
  Sitagliptin AUCinf: 3,528.50 ± 564.05 ng*h/mL
[1]; ABCB1 G2677T/A AA (n=2)
  Sitagliptin AUCinf: 3,481.41 ng*h/mL
[1]; ABCB1 G2677T/A AT+GA (n=37)
  Sitagliptin AUCinf: 3,501.79 ± 714.08 ng*h/mL
  Sitagliptin Cmax: 457.90 ± 98.21 ng/mL
[1]; ABCB1 G2677T/A AT+GT (n=44)
  Sitagliptin AUCinf: 3,475.54 ± 576.82 ng*h/mL
  Sitagliptin Cmax: 457.31 ± 142.79 ng/mL
[1]; ABCB1 G2677T/A GA (n=20)
  Sitagliptin AUCinf: 3,679.91 ± 852.18 ng*h/mL
[1]; ABCB1 G2677T/A GA+GT (n=47)
  Sitagliptin AUCinf: 3,628.80 ± 723.63 ng*h/mL
[1]; ABCB1 G2677T/A TT (n=9)
  Sitagliptin AUCinf: 3,477.17 ± 596.14 ng*h/mL
[2]
  drug eliminated as unchanged compound in the urine: over 80%

## C[C@H]1O[C@@H](O[C@H]2[C@@H](O)C[C@H](O[C@H]3[C@@H](O)C[C@H](O[C@H]4CC[C@@]5(C)[C@H](CC[C@@H]6[C@@H]5C[C@@H](O)[C@]5(C)[C@@H](C7=CC(=O)OC7)CC[C@]65O)C4)O[C@@H]3C)O[C@@H]2C)C[C@H](O)[C@@H]1O [digoxin]
[3]; 34 Caucasian subjects
  digoxin concentrations higher in 3435TT homozygous subjects than in CC and CT subjects: 20%
[3]; Japanese study, 114 subjects
  lower AUC for digoxin in 3435 TT genotype than in CC and CT genotypes: 20%
[3]; single digoxin dose
  relationship between C3435T SNP and digoxin concentrations: no relationship
